Among the data in ChEMBL document CHEMBL1125429, “Intriguing structure-activity relations underlie the potent inhibition of HIV protease by norstatine-based peptides” (J Med Chem, 1992) are Ki and IC50 values, retold here.

Experiment [1] deals with T1, Human immunodeficiency virus type 1 protease (Human immunodeficiency virus 1, UniProt Q72874). Nature of the experiment: Binding affinity against HIV Protease enzyme.(by Dixon analysis). The method in brief:
(§1)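 HIV-1 protease from the BRU strain was expressed in a microbial host. Activity was followed as hydrolysis of the octapeptide substrate VSQN-β-naphthylalanine-PIV, using a modified version of Heimbach's method.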

In experiment [2] the target is T1, Human immunodeficiency virus type 1 protease. Nature of the experiment: Inhibitory activity of the Compound was tested against HIV protease enzyme. The method in brief:
as §1

Experiment [3] shares this target. As to the kind of experiment: Inhibitory activity of the Compound was tested against HIV protease enzyme.(value reported by Roche group).
The target is the same in experiment [4]. As to the kind of experiment: Binding affinity against HIV protease enzyme.(by Dixon analysis). The method in brief:
as §1

Experiment [5] has the same target. As to the kind of experiment: (§2) Inhibitory activity of the Compound was tested against HIV protease enzyme. The method in brief: (§3)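 HIV-1 protease (BRU strain), microbially expressed; activity followed as hydrolysis of the octapeptide substrate VSQN-β-naphthylalanine-PIV, using a modified literature method.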
The target is the same in experiment [6]. As to the kind of experiment: Inhibitory activity of the Compound was tested against HIV protease enzyme.(value reported by Rich etal).
For experiment [7] the target is unchanged. The experiment is described as §2. The method in brief: as §3
This is another data set of the same source.

Broadly, the Ki is a dissociation constant, usually derived from enzyme kinetics or from competition with a known ligand. One may read the IC50 as the concentration needed to halve the response being measured. Molecule `CC(C)(C)NC(=O)[C@@H]1CCCN1C(=O)[C@@H](O)[C@H](Cc1ccccc1)NC(=O)[C@H](CC(N)=O)NC(=O)OCc1ccccc1` registered a Ki in experiment [1] of 4 nM. The same molecule had an IC50 in experiment [2] of 7.4 nM.

Take `CC(C)(C)NC(=O)[C@@H]1CCCN1C[C@@H](O)[C@H](Cc1ccccc1)NC(=O)[C@H](CC(N)=O)NC(=O)OCc1ccccc1`: half-maximal inhibition in experiment [3] (IC50) was put at 210 nM. Turning to `CC(C)(C)NC(=O)[C@@H]1CCCCN1C(=O)[C@@H](O)[C@H](Cc1ccccc1)NC(=O)[C@H](CC(N)=O)NC(=O)OCc1ccccc1`, it took 26 nM to reach half-maximal inhibition in experiment [2] (IC50).

For the molecule `CC(C)(C)NC(=O)[C@@H]1CC2CCCCC2CN1C[C@@H](O)[C@H](Cc1ccccc1)NC(=O)[C@H](CC(N)=O)NC(=O)OCc1ccccc1` (stereo not given in full), the IC50 in experiment [3] was less than 2.7 nM. As to `CC(C)(C)NC(=O)[C@@H]1CCCN1C(=O)[C@@H](O)[C@H](Cc1ccccc1)NC(=O)OCc1ccccc1`, 460 nM corresponded to half-maximal inhibition in experiment [2] (IC50). On to `CC(C)(C)NC(=O)[C@@H]1CCCN1C(=O)[C@@H](O)[C@H](Cc1ccccc1)NC(=O)[C@H](CC(N)=O)NC(=O)c1ccc2ccccc2n1`, for which, in experiment [4], affinity was put at a Ki of 0.9 nM. This molecule also yielded an IC50 in experiment [2] of 1.1 nM. For `CC(C)(C)NC(=O)[C@@H]1CCCN1C(=O)[C@@H](O)[C@H](Cc1ccccc1)NC(=O)[C@H](CC(N)=O)NC(=O)COc1ccc2ccccc2c1`, in experiment [2], the IC50 turned out to be 1.3 nM. Same read-out and setting: under `CC(C)[C@H](NC(=O)OCc1ccccc1)C(=O)N[C@@H](Cc1ccccc1)[C@H](O)C(=O)N1CCC[C@H]1C(=O)NC(C)(C)C` stands 4.3 nM; under `CC[C@H](C)[C@H](NC(=O)[C@@H]1CCCN1C(=O)[C@@H](O)[C@H](Cc1ccccc1)NC(=O)[C@@H](CC(N)=O)NC(=O)OCc1ccccc1)C(=O)N[C@H](C(=O)OC)C(C)C`, 3.1 nM; under `CC(C)(C)NC(=O)[C@@H]1CCCN1C(=O)C(=O)[C@H](Cc1ccccc1)NC(=O)[C@H](CC(N)=O)NC(=O)OCc1ccccc1`, 20 nM. Molecule `CC(C)(C)NC(=O)[C@@H]1CCCCN1C[C@@H](O)[C@H](Cc1ccccc1)NC(=O)[C@H](CC(N)=O)NC(=O)OCc1ccccc1` gave a half-maximal inhibitory concentration (IC50) in experiment [3] of 18 nM. This counts as double-digit nanomolar.

On to `CC(C)(C)OC(=O)[C@@H]1CCCN1C[C@H](O)[C@H](Cc1ccccc1)NC(=O)[C@H](CC(N)=O)NC(=O)OCc1ccccc1`, for which the IC50 in experiment [5] turned out to be 180 nM; in experiment [6], 450 nM; in experiment [7] it was 130 nM.

In experiment [2], `CC(C)(C)NC(=O)[C@@H]1CCCN1C(=O)C(=O)[C@H](Cc1ccccc1)NC(=O)OCc1ccccc1` yielded an IC50 of 600 nM. `CC(C)(C)NC(=O)[C@@H]1C[C@@H]2CCCC[C@@H]2CN1C(=O)[C@@H](O)[C@H](Cc1ccccc1)NC(=O)[C@H](CC(N)=O)NC(=O)OCc1ccccc1` showed an IC50 in experiment [2] of 84 nM. This IC50 is about 7.1-fold lower than that of the molecule before. In turn, `CC(C)(C)NC(=O)[C@@H]1CCCN1C(=O)[C@@H](O)[C@H](Cc1ccccc1)NC(=O)[C@H](CC(N)=O)NC(=O)COc1cccc2ccccc12` registered a Ki in experiment [1] of 0.4 nM. The same molecule came in with a half-maximal inhibitory concentration (IC50) in experiment [2] of 0.58 nM. In the case of `CC(C)(C)NC(=O)[C@@H]1CCCN1C(=O)[C@H](O)[C@H](Cc1ccccc1)NC(=O)[C@H](CC(N)=O)NC(=O)OCc1ccccc1`, in experiment [2], the IC50 amounted to 3100 nM.

Consider `CC(C)(C)OC(=O)[C@@H]1CCCN1C[C@@H](O)[C@H](Cc1ccccc1)NC(=O)OCc1ccccc1`, for which the IC50 in experiment [3] is 6500 nM.

Molecule `CC[C@H](C)[C@H](NC(=O)[C@@H]1CCCN1C(=O)[C@H](O)[C@H](Cc1ccccc1)NC(=O)[C@H](CC(N)=O)NC(=O)OCc1ccccc1)C(=O)N[C@H](C(=O)OC)C(C)C` had an IC50 in experiment [2] of 25 nM. In other words, the double-digit nanomolar range. On the same count and under the same terms, the result for `CC(C)[C@H](NC(=O)COc1cccc2ccccc12)C(=O)N[C@@H](Cc1ccccc1)[C@H](O)C(=O)N1CCC[C@H]1C(=O)NC(C)(C)C` reads 1.9 nM.

For `CC(C)(C)NC(=O)[C@@H]1C[C@@H]2CCCC[C@@H]2CN1C(=O)[C@@H](O)[C@H](Cc1ccccc1)NC(=O)[C@H](CC(N)=O)NC(=O)c1ccc2ccccc2n1`, the IC50 in experiment [2] stood at 27 nM.
